Data taken from ChEMBL document CHEMBL4038284, “Synthesis of novel quinoline-based 4,5-dihydro-1H-pyrazoles as potential anticancer, antifungal, antibacterial and antiprotozoal agents” (Eur J Med Chem, 2017).

How the values were obtained:
Assay type in all cases: functional
CCRF-CEM = test: Growth inhibition of human CCRF-CEM cells incubated for 48 hrs by sulforhodamine B assay; conditions: for CC50: read-out: LC50 (the source's name)
Summary of the method: (§1)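 NCI 60-line screen. Cells in RPMI-1640 with 5% FBS and 2 mM L-glutamine, preincubated 24 h, then time-zero plates TCA-fixed. Compounds from DMSO stocks given at five final concentrations (100, 10, 1.0, 0.1, 0.01 µM) for 48 h at 37 °C, 5% CO2. Cells fixed with 10% TCA, SRB-stained, read at 515 nm. GI50 is the concentration giving 50% lower net protein increase versus control.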

RPMI-8226 = test: Growth inhibition of human RPMI8226 cells incubated for 48 hrs by sulforhodamine B assay; conditions: RPMI-8226, 48 h; for CC50: read-out: LC50 (the source's name); summary of the method: as §1
EKVX = test: Growth inhibition of human EKVX cells incubated for 48 hrs by sulforhodamine B assay
Summary of the method: (§2)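 NCI five-dose SRB assay (100, 10, 1.0, 0.1, 0.01 µM) with 48 h exposure in RPMI-1640 with 5% FBS and 2 mM L-glutamine. Cells fixed with TCA and stained with SRB, read at 515 nm. GI50 is the concentration where [(Ti−Tz)/(C−Tz)]×100 = 50.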

HOP-62 = test: Growth inhibition of human HOP62 cells incubated for 48 hrs by sulforhodamine B assay; conditions: HOP-62, 48 h; for CC50: read-out: LC50 (the source's name); summary of the method: as §2
HOP-92 = test: Growth inhibition of human HOP92 cells incubated for 48 hrs by sulforhodamine B assay; conditions: HOP-92, 48 h
Summary of the method: (§3)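 Five-dose NCI SRB assay at 100, 10, 1.0, 0.1 and 0.01 μM for 48 h at 37 °C, 5% CO2. Medium was RPMI-1640 with 5% FBS and 2 mM glutamine. Time-zero plates were TCA-fixed at compound addition, A515 read after SRB staining. GI50 was solved from [(Ti−Tz)/(C−Tz)]×100 = 50. Values beyond the tested range are given as > or <.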

NCI-H226 = test: Growth inhibition of human NCI-H226 cells incubated for 48 hrs by sulforhodamine B assay; conditions: NCI-H226, 48 h; for CC50: read-out: LC50 (the source's name); summary of the method: as §1
NCI-H23 = test: Growth inhibition of human NCI-H23 cells incubated for 48 hrs by sulforhodamine B assay; conditions: NCI-H23, 48 h; for CC50: read-out: LC50 (the source's name); summary of the method: as §3
NCI-H322M = test: Growth inhibition of human NCI-H322M cells incubated for 48 hrs by sulforhodamine B assay; conditions: for CC50: read-out: LC50 (the source's name); summary of the method: as §3
NCI-H522 = test: Growth inhibition of human NCI-H522 cells incubated for 48 hrs by sulforhodamine B assay; conditions: NCI-H522, 48 h; for CC50: read-out: LC50 (the source's name); summary of the method: as §1
HCC 2998 = test: Growth inhibition of human HCC2998 cells incubated for 48 hrs by sulforhodamine B assay; conditions: HCC 2998, 48 h; for CC50: read-out: LC50 (the source's name); summary of the method: as §1
HCT-15 = test: Growth inhibition of human HCT15 cells incubated for 48 hrs by sulforhodamine B assay; conditions: HCT-15, 48 h; summary of the method: as §1
KM12 = test: Growth inhibition of human KM12 cells incubated for 48 hrs by sulforhodamine B assay; conditions: KM12, 48 h; summary of the method: as §3
SF-268 = test: Growth inhibition of human SF268 cells incubated for 48 hrs by sulforhodamine B assay; conditions: SF-268, 48 h; summary of the method: as §3
SF-295 = test: Growth inhibition of human SF295 cells incubated for 48 hrs by sulforhodamine B assay; conditions: SF-295, 48 h; for CC50: read-out: LC50 (the source's name); summary of the method: as §3
SF-539 = test: Growth inhibition of human SF539 cells incubated for 48 hrs by sulforhodamine B assay; conditions: SF-539, 48 h; for CC50: read-out: LC50 (the source's name)
Summary of the method: (§4)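 NCI-60 panel cells grown in RPMI-1640 with 5% FBS and 2 mM L-glutamine, preincubated 24 h at 37 °C/5% CO2. Time-zero plates were TCA-fixed at compound addition. DMSO stocks were diluted in medium and tested at five final concentrations (100, 10, 1.0, 0.1, 0.01 µM) for 48 h. Cells were TCA-fixed, stained with SRB and read at 515 nm. GI50 = 50% lower net protein increase versus control.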

SNB-75 = test: Growth inhibition of human SNB75 cells incubated for 48 hrs by sulforhodamine B assay; conditions: SNB-75, 48 h; for CC50: read-out: LC50 (the source's name); summary of the method: as §1
U-251 = test: Growth inhibition of human U251 cells incubated for 48 hrs by sulforhodamine B assay; conditions: U-251, 48 h; for CC50: read-out: LC50 (the source's name); summary of the method: as §4
M14 = test: Growth inhibition of human M14 cells incubated for 48 hrs by sulforhodamine B assay; conditions: M14, 48 h; summary of the method: as §3
SK-MEL-5 = test: Growth inhibition of human SK-MEL-5 cells incubated for 48 hrs by sulforhodamine B assay; conditions: SK-MEL-5, 48 h; for CC50: read-out: LC50 (the source's name); summary of the method: as §1
UACC-257 = test: Growth inhibition of human UACC257 cells incubated for 48 hrs by sulforhodamine B assay; conditions: UACC-257, 48 h; for CC50: read-out: LC50 (the source's name); summary of the method: as §4
UACC-62 = test: Growth inhibition of human UACC62 cells incubated for 48 hrs by sulforhodamine B assay; conditions: UACC-62, 48 h; for CC50: read-out: LC50 (the source's name); summary of the method: as §1
IGROV-1 = test: Growth inhibition of human IGROV1 cells incubated for 48 hrs by sulforhodamine B assay; conditions: IGROV-1, 48 h; for CC50: read-out: LC50 (the source's name); summary of the method: as §1
OVCAR-3 = test: Growth inhibition of human OVCAR3 cells incubated for 48 hrs by sulforhodamine B assay; conditions: OVCAR-3, 48 h; for CC50: read-out: LC50 (the source's name); summary of the method: as §3
SK-OV-3 = test: Growth inhibition of human SKOV3 cells incubated for 48 hrs by sulforhodamine B assay; conditions: SK-OV-3, 48 h; for CC50: read-out: LC50 (the source's name); summary of the method: as §1
SN12C = test: Growth inhibition of human SN12C cells incubated for 48 hrs by sulforhodamine B assay; summary of the method: as §4
PC-3 = test: Growth inhibition of human PC3 cells incubated for 48 hrs by sulforhodamine B assay; conditions: PC-3, 48 h; for CC50: read-out: LC50 (the source's name); summary of the method: as §3
DU-145 = test: Growth inhibition of human DU145 cells incubated for 48 hrs by sulforhodamine B assay; conditions: DU-145, 48 h; summary of the method: as §2
MDA-MB-231 = test: Growth inhibition of human MDA-MB-231 cells incubated for 48 hrs by sulforhodamine B assay; conditions: MDA-MB-231, 48 h; summary of the method: as §3
Hs-578T = test: Growth inhibition of human Hs578T cells incubated for 48 hrs by sulforhodamine B assay; conditions: for CC50: read-out: LC50 (the source's name); summary of the method: as §3
BT-549 = test: Growth inhibition of human BT549 cells incubated for 48 hrs by sulforhodamine B assay; conditions: BT-549, 48 h; for CC50: read-out: LC50 (the source's name); summary of the method: as §2
MDA-MB-468 = test: Growth inhibition of human MDA-MB-468 cells incubated for 48 hrs by sulforhodamine B assay; conditions: MDA-MB-468, 48 h; summary of the method: as §3
[1] = read-out: LC50 (the source's name)

## COc1cc(C(=O)/C=C/c2cccc(Nc3ccnc4cc(Cl)ccc34)c2)cc(OC)c1OC
CCRF-CEM
  GI50: 360 nM
  CC50: > 100 µM
RPMI-8226
  GI50: 310 nM
  CC50: > 100 µM
EKVX
  GI50: 1620 nM
HOP-62
  GI50: 680 nM
  CC50: 6.06 µM
HOP-92
  GI50: 1470 nM
  LC50 (concentration giving 50% net cell kill): > 100 µM
NCI-H226
  GI50: 1270 nM
  CC50: 6.85 µM
NCI-H23
  GI50: 1670 nM
  CC50: 8.1 µM
NCI-H322M
  GI50: 1.52 µM
  CC50: 7.08 µM
NCI-H522
  GI50: 590 nM
  CC50: 6.23 µM
HCC 2998
  GI50: 1.72 µM
  CC50: 5.99 µM
HCT-15
  GI50: 520 nM
KM12
  GI50: 440 nM
SF-268
  GI50: 1.24 µM
SF-295
  GI50: 1420 nM
  CC50: 6.47 µM
SF-539
  GI50: 1360 nM
  CC50: 5.27 µM
SNB-75
  GI50: 1310 nM
  CC50: > 100 µM
U-251
  GI50: 910 nM
  CC50: 5.19 µM
M14
  GI50: 1410 nM
SK-MEL-5
  GI50: 1380 nM
  CC50: 5.18 µM
UACC-257
  GI50: 1430 nM
  CC50: 6.53 µM
UACC-62
  GI50: 1030 nM
  CC50: 5.4 µM
IGROV-1
  GI50: 1320 nM
  CC50: > 100 µM
OVCAR-3
  GI50: 390 nM
  CC50: 3.85 µM
SK-OV-3
  GI50: 1940 nM
  CC50: 2610 nM
SN12C
  GI50: 1160 nM
PC-3
  GI50: 1480 nM
  CC50: > 100 µM
DU-145
  GI50: 1460 nM
MDA-MB-231
  GI50: 1810 nM
Hs-578T
  GI50: 2.49 µM
  CC50: > 100 µM
BT-549
  GI50: 1230 nM
  CC50: 6.59 µM
MDA-MB-468
  GI50: 1130 nM

## COc1ccc(C2=NN(C=O)C(c3cccc(Nc4ccnc5cc(Cl)ccc45)c3)C2)cc1 (stereo not given)
CCRF-CEM
  GI50: 2140 nM
  CC50: > 100 µM
RPMI-8226
  GI50: 1360 nM
  CC50: > 100 µM
EKVX
  GI50: 2810 nM
  LC50: > 100 µM
HOP-62
  GI50: 2110 nM
  CC50: 67.7 µM
HOP-92
  GI50: 3410 nM
  LC50 (concentration giving 50% net cell kill): > 100 µM
NCI-H226
  GI50: 3130 nM
  CC50: > 100 µM
NCI-H23
  GI50: 1870 nM
  CC50: > 100 µM
NCI-H322M
  GI50: 6.51 µM
  CC50: > 100 µM
NCI-H522
  GI50: 1330 nM
  CC50: 61.9 µM
HCC 2998
  GI50: 11.7 µM
  CC50: > 100 µM
HCT-15
  GI50: 2130 nM
HCT-15; [1]
  CC50: > 100 µM
KM12
  GI50: 2180 nM
KM12; [1]
  CC50: > 100 µM
SF-268
  GI50: 4.79 µM
SF-268; [1]
  CC50: > 100 µM
SF-295
  GI50: 1240 nM
  CC50: > 100 µM
SF-539
  GI50: 2340 nM
  CC50: 39.7 µM
SNB-75
  GI50: 2560 nM
  CC50: > 100 µM
U-251
  GI50: 2770 nM
  CC50: 51.1 µM
M14
  GI50: 2340 nM
M14; [1]
  CC50: 67.5 µM
SK-MEL-5
  GI50: 920 nM
  CC50: 17.4 µM
UACC-257
  GI50: 3060 nM
  CC50: > 100 µM
UACC-62
  GI50: 2410 nM
  CC50: 68.1 µM
IGROV-1
  GI50: 3710 nM
  CC50: > 100 µM
OVCAR-3
  GI50: 1970 nM
  CC50: 63.7 µM
SK-OV-3
  GI50: 3330 nM
  CC50: > 100000 nM
SN12C
  GI50: 4450 nM
SN12C; [1]
  CC50: > 100 µM
PC-3
  GI50: 2870 nM
  CC50: > 100 µM
DU-145
  GI50: 3620 nM
DU-145; [1]
  CC50: > 100 µM
MDA-MB-231
  GI50: 4000 nM
MDA-MB-231; [1]
  CC50: > 100 µM
Hs-578T
  GI50: 3.92 µM
  CC50: > 100 µM
BT-549
  GI50: 1930 nM
  CC50: > 100 µM
MDA-MB-468
  GI50: 420 nM
MDA-MB-468; [1]
  CC50: 63.8 µM
